Source: ChEMBL document CHEMBL3872284, “Hydrazone Linker as a Useful Tool for Preparing Chimeric Peptide/Nonpeptide Bifunctional Compounds” (ACS Med Chem Lett, 2017)
pIC50: −log10 of the molar value. Activity calls are given as the source filed them. No cut-off for these calls is given here.

Legend:
Mu-type opioid receptor [1] = biological target: T1, Mu-type opioid receptor (Rattus norvegicus, UniProt P33535); assay: Displacement of [3H]DAMGO from MOR in Sprague-Dawley rat brain homogenate measured after 180 mins by scintillation counting analysis; type: tissue-based
[2] = biological target: T2, Delta-type opioid receptor (Rattus norvegicus, UniProt P33533); assay: Displacement of [3H]DELT2 from DOR in Sprague-Dawley rat brain homogenate measured after 180 mins by scintillation counting analysis; type: tissue-based
Mus musculus [3] = assay: Analgesic activity in C57BL6 mouse assessed as increase in thermal stimulus-induced paw withdrawal latency at 48 umol/kg, iv measured after 30 mins by plantar test; type: functional, organism-based
Summary of the method: (§1)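 Heat-induced paw withdrawal (plantar test) after intravenous dosing. Readings taken over a time course to 120 min post-injection and expressed as % maximal possible effect (%MPE). n=6–8 animals per group, with morphine-treated animals as comparator and significance testing versus morphine.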

Rattus norvegicus [4] = assay: Analgesic activity in Wistar rat assessed as increase in thermal stimulus-induced tail-flick latency at 12 nmol/kg administered intrathecally measured up to 60 mins; type: functional
Summary of the method: (§2)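 Intrathecal injection followed by tail-flick testing at 5 to 120 min post-injection. Responses expressed as % maximal possible effect (%MPE). Doses given in nmol/kg. n=6–8 animals per group, with a morphine group and statistics versus morphine.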

Rattus norvegicus [5] = assay: Analgesic activity in Wistar rat assessed as effect on thermal stimulus-induced tail-flick latency at 2 nmol/kg administered intrathecally measured after 15 mins relative to control; type: functional; summary of the method: as §2
Mus musculus [6] = assay: Analgesic activity in C57BL6 mouse assessed as effect on thermal stimulus-induced tail-flick latency at 80 umol/kg, iv measured after 120 mins relative to control; type: functional
Summary of the method: (§3)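 Tail-flick test after intravenous injection. Latencies recorded at time points from 5 to 120 min post-dose and converted to % maximal possible effect (%MPE). Groups of n=6–8 animals, compared against a morphine-treated group.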

Mus musculus [7] = assay: Analgesic activity in C57BL6 mouse assessed as effect on thermal stimulus-induced paw withdrawal latency at 80 umol/kg, iv measured after 30 mins by plantar test relative to control; type: functional; summary of the method: as §1
Substance-P receptor = Substance-P receptor (Rattus norvegicus, UniProt P14600); assay: Displacement of [Leu-3,4,5-3H(N)]-Substance P from NK1 receptor in rat brain homogenate measured after 60 mins by microbeta scintillation counting analysis; type: tissue-based
[8] = biological target: T2, Delta-type opioid receptor; assay: Displacement of [3H]DELT2 from DOR in rat brain homogenate measured after 60 mins by microbeta scintillation counting analysis; type: tissue-based
Mus musculus [9] = assay: Analgesic activity in C57BL6 mouse assessed as effect on thermal stimulus-induced tail-flick latency at 20 to 80 umol/kg, iv measured after 5 mins; type: functional; summary of the method: as §3
Mu-type opioid receptor [10] = biological target: T1, Mu-type opioid receptor; assay: Displacement of [3H]DAMGO from MOR in rat brain homogenate measured after 60 mins by microbeta scintillation counting analysis; type: tissue-based
Mus musculus [11] = assay: Analgesic activity in C57BL6 mouse assessed as effect on thermal stimulus-induced tail-flick latency at 80 umol/kg, iv measured up to 30 mins relative to control; type: functional; summary of the method: as §3
Mus musculus [12] = assay: Analgesic activity in C57BL6 mouse assessed as effect on thermal stimulus-induced tail-flick latency at 80 umol/kg, iv measured after 60 mins relative to control; type: functional; summary of the method: as §3

T1 sequence (P33535 whole entry): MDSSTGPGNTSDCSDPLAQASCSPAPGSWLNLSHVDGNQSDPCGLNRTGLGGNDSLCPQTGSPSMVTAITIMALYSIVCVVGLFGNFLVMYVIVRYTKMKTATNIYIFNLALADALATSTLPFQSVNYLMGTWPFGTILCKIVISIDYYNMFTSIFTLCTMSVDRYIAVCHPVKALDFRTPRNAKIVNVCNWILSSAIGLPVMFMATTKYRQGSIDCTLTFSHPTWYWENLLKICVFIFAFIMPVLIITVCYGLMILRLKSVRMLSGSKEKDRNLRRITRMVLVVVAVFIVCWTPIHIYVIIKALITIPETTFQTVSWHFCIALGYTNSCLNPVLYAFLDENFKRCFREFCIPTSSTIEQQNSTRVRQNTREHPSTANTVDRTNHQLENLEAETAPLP
T2 sequence (P33533 whole entry): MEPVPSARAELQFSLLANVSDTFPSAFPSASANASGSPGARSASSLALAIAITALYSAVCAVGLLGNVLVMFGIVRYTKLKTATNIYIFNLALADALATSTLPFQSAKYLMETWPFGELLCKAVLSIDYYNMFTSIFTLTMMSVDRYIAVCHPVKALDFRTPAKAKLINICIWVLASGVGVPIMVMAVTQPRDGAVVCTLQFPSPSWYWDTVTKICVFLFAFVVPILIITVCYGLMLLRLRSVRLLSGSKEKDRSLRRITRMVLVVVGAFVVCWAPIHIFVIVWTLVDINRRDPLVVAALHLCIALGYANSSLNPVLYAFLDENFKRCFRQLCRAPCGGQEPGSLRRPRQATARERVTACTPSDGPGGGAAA
Substance-P receptor, sequence (P14600 whole entry): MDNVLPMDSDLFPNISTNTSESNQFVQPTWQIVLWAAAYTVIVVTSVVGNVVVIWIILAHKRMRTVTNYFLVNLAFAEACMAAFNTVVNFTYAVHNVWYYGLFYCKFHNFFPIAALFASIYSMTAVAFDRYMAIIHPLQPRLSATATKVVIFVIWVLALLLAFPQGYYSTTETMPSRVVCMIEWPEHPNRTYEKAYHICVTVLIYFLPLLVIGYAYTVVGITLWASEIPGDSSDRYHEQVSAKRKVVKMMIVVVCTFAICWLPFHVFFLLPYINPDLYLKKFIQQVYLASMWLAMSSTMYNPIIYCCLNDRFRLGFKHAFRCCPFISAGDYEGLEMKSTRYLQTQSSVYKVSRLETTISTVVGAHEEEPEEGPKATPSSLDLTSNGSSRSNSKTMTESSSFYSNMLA

## C[C@@H](NC(=O)[C@@H](N)Cc1ccc(O)cc1)C(=O)NCC(=O)N[C@@H](Cc1ccccc1)C(=O)NN
Mu-type opioid receptor [1]
  pIC50: 8.33
[2]
  pIC50: 6.64

## C[C@@H](NC(=O)[C@@H](N)Cc1ccc(O)cc1)C(=O)NCC(=O)N[C@@H](Cc1ccccc1)C(=O)NNC(=O)[C@@H](N)Cc1ccccc1
Mu-type opioid receptor [1]
  pIC50: 9.13
[2]
  pIC50: 7.82

## CN1CC[C@]23c4c5ccc(O)c4O[C@H]2[C@@H](O)C=C[C@H]3[C@H]1C5
Mus musculus [3]
  Activity: Active
Rattus norvegicus [4]
  Activity: Active

## C[C@@H](NC(=O)[C@@H](N)Cc1ccc(O)cc1)C(=O)NCC(=O)N[C@@H](Cc1ccccc1)C(=O)N/N=C/c1cc(C(F)(F)F)cc(C(F)(F)F)c1.O=C(O)C(F)(F)F
Rattus norvegicus [5]
  MPE: 80.31%
Mus musculus [6]
  MPE: 16.84%
Mus musculus [7]
  MPE: 75.41%
Substance-P receptor
  pIC50: 8.37
[8]
  pIC50: 7.13
Mus musculus [9]
  MPE: 84.81%
Mu-type opioid receptor [10]
  pIC50: 7.90
Mus musculus [11]
  MPE: 94.26%
Mus musculus [12]
  MPE: 69.84%
